OX1R antag-1: human HCRTR1 antagonism | 330,000 tested, 0.43% active | inhibition, % at 5 µM | CHO/OX1R cells, Fluo-8 calcium fluorescence, orexin A;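 active = inhibition above its plate's threshold, mean inhibition of all tested compounds on the plate plus 3 SD, cut at about 37% in these data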;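 also: 0% = orexin A challenge wells and 100% = SB-334867-A antagonist wells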
OX1R antag-2: antagonists of human orexin 1 receptor (OX1R) | O43613 | OX1R-expressing cells, FRET antagonist read-out | inhibition, % at 6.6 µM | 330,000 tested, 1.8% active | AID 485270; in the data active = inhibition mostly above about 38%, no sharp cut-off; inactive = mostly below about 40%;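 also: 0% = agonist challenge alone and 100% = reference antagonist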
TAAR1 antag: human TAAR1 antagonism; inhibition, % at 3 µM; AID 624466; 360,000 tested, 1.5% active; CHO RD-HGA16 TAAR1, Fluo-8 calcium fluorescence, antagonist;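 active = inhibition above a per-plate cutoff, the mean inhibition of test compounds on that plate plus 3 SD, cut at about 49% in these data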;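 also: 0% = DMSO plus EC80 beta-PEA response and 100% = DMSO alone without agonist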
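Material: CHO RD-HGA16 cells bearing hTAAR1; compound dosing: one-point dosing, 3 µM nominal final; schedule: dye loading 75 min at 37 °C, then 30 min room temperature; measured by: calcium fluorescence with Fluo-8; control set: vehicle and agonist controls; replication: n of 1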
CHO parental Ca: counter-screen: ATP calcium response change in parental CHO cells; 330,000 tested, 0.63% active; AID 463079; inhibition, % at 5.6 µM; parental CHO-K1, ATP-induced calcium, Fluo-8 fluorescence;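 active = inhibition above that plate's mean sample inhibition plus 3 SD, cut at about 26% in these data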;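 also: 0% = ATP-challenged DMSO wells and 100% = DMSO wells without ATP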
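Test system: parental CHO cells; detection: calcium-sensitive Fluo-8 fluorescence; evaluation: percent inhibition of calcium signal; also added: ATP as calcium-mobilizing challenge; repeats: one well per compound; control set: ATP-challenged DMSO wells low, unchallenged DMSO wells high; compound: single nominal dose of 5.6 µM per compound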
GPR7 antagonist: antagonists of human GPR7 (neuropeptides B/W receptor 1) | inhibition, % at 4.4 µM | AID 1861 | GPR7-expressing cells, fluorescence antagonist assay | 290,000 tested, 1.1% active; in the data active = inhibition above about 16%, passing the limit was not always enough;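 also: cells stimulated with the agonist NPW; 0% = agonist with vehicle and 100% = vehicle without agonist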
Target sequence (P48145 whole entry, looked up): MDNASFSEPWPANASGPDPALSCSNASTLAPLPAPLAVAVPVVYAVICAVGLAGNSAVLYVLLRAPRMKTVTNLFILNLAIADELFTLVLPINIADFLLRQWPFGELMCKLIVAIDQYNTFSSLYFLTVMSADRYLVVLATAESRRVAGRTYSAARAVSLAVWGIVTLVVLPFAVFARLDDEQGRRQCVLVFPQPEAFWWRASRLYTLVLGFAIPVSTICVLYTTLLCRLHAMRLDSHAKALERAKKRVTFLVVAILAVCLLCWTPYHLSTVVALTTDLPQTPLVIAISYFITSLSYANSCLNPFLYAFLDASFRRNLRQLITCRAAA
TAAR1 agonist: human TAAR1 agonism; Q96RJ0; 360,000 tested, 0.99% active; activation, % at 3 µM; CHO RD-HGA16 TAAR1, Fluo-8 calcium fluorescence; vehicle wells 0%, saturating PEA agonist 100%;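 active = activation above the mean activation of all test compounds in the run plus 3 SD, cut at about 38% in these data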
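System: CHO RD-HGA16 cells carrying human TAAR1 plus Gα16; Incubation: 17-24 h seeding, 75 min 37 °C dye, 30 min RT; Measured by: Fluo-8 fluorescence, 5 s baseline then 140 s kinetic read; Control set: DMSO and PEA EC100; Replication: single well for each compound.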
Numbers without * were called inactive; · = no result given. Most compounds without a hit are left out; they make up all but 4.6% or so of the library.

SMILES	OX1R antag-1	OX1R antag-2	TAAR1 antag	CHO parental Ca	GPR7 antagonist	TAAR1 agonist
CC(CCc1ccccn1)(CCc1ccccn1)C(=O)c1ccccc1	·	·	53*	·	·	8
O=C(CNc1cccc(S(=O)(=O)N2CCCCCC2)c1)Nc1cccc([N+](=O)[O-])c1	32	7	56*	-1	·	9
CCC(C)NC(=O)c1cc(-c2cccs2)nc2ccccc12 (stereo unspecified)	-18	8	14	-15	-12	10
Cc1ccc(N/C(N)=N/c2nc3c(c(=O)[nH]2)CCCC3)c(C)c1	-21	10	4	-13	10	3
Cc1cc(C)c(NC(=O)C2CCCN2CCOC(=O)c2ccccc2)c(C)c1 (stereo unspecified)	7	73*	-8	-3	7	5
CNC1=CC(=O)CC(c2ccccc2)C1 (stereo unspecified)	-15	15	11	3	-2	11
CC1=NNC(=O)/C1=C\c1cn(-c2ccccc2)nc1-c1cccs1	73*	28	86*	63*	12	37
COc1ccc(NC(=O)Nc2cccc3c2O[C@H](CN(C)C(=O)Nc2ccc(OC)cc2)[C@@H](C)CN([C@H](C)CO)C3=O)cc1	-12	9	56*	-6	·	17
O=C(NNC(=O)c1cccc2ccccc12)c1ccccc1O	0	22	-28	-2	-1	2
COc1cccc(C2=CC(=O)C[C@H](c3ccc(Cl)cc3)C2)c1OC	-42	3	22	-18	·	2
CCCCc1c(-c2ccccc2OC)ncn1CCc1cccc(OC)c1	·	·	17	·	·	25
COC(=O)[C@H](CC(C)C)NS(=O)(=O)c1ccccc1	-6	6	0	-2	-1	8
CCCCNc1c(-c2cccc(-c3ccc(OC)cc3)c2)nc2cc(C)ccn12	39	29	55*	65*	·	8
COc1ccccc1NC1=C(Cl)C(=O)N(c2ccccc2)C1=O	-7	8	5	-15	-4	-2
COc1ccc(NC(=O)Nc2nnc(-c3ccncc3)s2)cc1	-12	7	49*	9	-13	17
O=[N+]([O-])c1cc2c(cc1/C=N/n1cnnc1)OCO2	6	77*	10	-6	-13	8
COc1ccc(NC(=O)Cn2nnc(-c3ccccc3NS(=O)(=O)c3ccccc3)n2)cc1	23	26	·	43*	-5	·
CCN(CC)C(=O)CN(c1cc(Cl)ccc1OC)S(=O)(=O)c1ccc(C)c([N+](=O)[O-])c1	39	74*	19	3	12	-1
CCCCOc1ccc(-c2nnn(CC(=O)Nc3ncc(CC(=O)OCC)s3)n2)cc1	-15	23	21	-10	7	42*
O=C(COc1ncnc2scc(-c3ccccc3)c12)NC1CCCc2ccccc21 (stereo unspecified)	8	73*	-9	-9	-16	1
N#Cc1c(N)nc2c(c1-c1ccccc1)CCCC2	-16	7	-16	-10	-6	41*
O=C(COC(=O)/C=C/c1ccc(Cl)cc1)Nc1ccc2c(c1)OCCO2	-15	11	54*	5	-8	42*
COc1ccc(O)c(/C=N/n2c(-c3ccco3)csc2=Nc2cccnc2)c1	-13	16	49*	-22	-8	4
Brc1ccc(CN2CCN(Cc3c[nH]c4ccccc34)CC2)cc1	5	-7	10	-6	21	38*
CCc1ccc2oc(-c3cc(N=Cc4cccc(OC)c4O)ccc3O)nc2c1	-21	7	·	-16	-4	·
SMILES	OX1R antag-1	OX1R antag-2	TAAR1 antag	CHO parental Ca	GPR7 antagonist	TAAR1 agonist
COC(=O)C1(C)NC(c2ccccc2F)C2C(=O)N(c3ccccc3)C(=O)C21 (stereo unspecified)	-23	13	3	-21	-5	0
C=CC[C@H](CC(=O)N(CCO)Cc1ccccc1)C(=O)NC[C@H](OC(=O)[C@@H](CC=C)Cc1ccc(F)cc1)c1ccccc1	26	16	90*	5	·	28
Cc1ccc(CN2CC(C(=O)N3CCN(S(=O)(=O)c4ccc(C(C)C)cc4)CC3)CC2=O)cc1 (stereo unspecified)	-38	10	-17	-13	·	0
O=C(NCc1nc2ccccc2[nH]1)C1=C[C@@H](c2csc3ccccc23)C[C@@H](OCc2ccc(CO)cc2)O1	-17	13	48	-10	-7	19
Oc1ccc2ccccc2c1C=Nc1ccc(N2CCOCC2)cc1	5	51*	25	-5	-5	21
O=C(NNc1ccc([N+](=O)[O-])cn1)Nc1ccc(N=Nc2ccccc2)cc1	·	·	16	·	·	45*
COc1ccccc1NC(=O)/C(=N/OCc1ccc(F)cc1)C(C)=O	-33	17	7	-7	-4	2
Cc1cc(C(=O)Cn2cncn2)c(C)n1CCc1ccc(F)cc1	-12	27	3	-9	-13	31
CC1CCCCC12NC(=O)N(CC(=O)Nc1ccc3c(c1)OCCCO3)C2=O (stereo unspecified)	-5	1	-1	-4	·	1
CC(=O)c1ccc(S(=O)(=O)N2CCC(NC(=O)Nc3cccc(F)c3)CC2)cc1	-16	0	48	-6	-2	14
O=C(Oc1ccc2ccccc2c1Br)N1CCCCCC1	-15	18	16	33*	-6	17
C/C(=N\Nc1ccc(S(N)(=O)=O)cc1[N+](=O)[O-])c1ccco1	8	41*	3	16	-11	-3
COc1ccc(NC(=O)C2Cc3c(-c4cccc(C(C)=O)c4)ccnc3O2)cn1 (stereo unspecified)	·	·	-6	·	·	4
O=C(NC(=S)Nc1ccccc1N1CCCC1)c1ccco1	-56	16	-9	-17	0	6
Cc1ccc(NC(=O)/C(=C\c2cccc([N+](=O)[O-])c2)NC(=O)c2cccs2)cc1	7	52*	-8	-1	1	4
NC(=O)c1nsc(C(=O)N(c2ccccc2)C(C(=O)NC2CCCC2)c2ccc3ncccc3c2)c1N (stereo unspecified)	-4	17	51*	-7	-14	8
CC(C)OCC(O)CN1CCN(CCN2C(=O)c3cccc4cccc(c34)C2=O)CC1 (stereo unspecified)	-30	41*	-8	-8	-2	1
CC(NC(=O)Nc1ccc([N+](=O)[O-])cc1)C(c1cccs1)N1CCCC1 (stereo unspecified)	-21	15	-2	-17	1	48*
Cc1ccc(/C=C2\CCC3=C2OC(N)=C(C#N)C3c2ccc(C)cc2)cc1 (stereo unspecified)	48*	3	·	41*	2	·
CCOC(=O)c1cc(-c2ccccc2)n(CCC(=O)O)c1C	-10	2	2	-9	-2	9

Screening results as filed in PubChem BioAssay.
